Data reported in ChEMBL document CHEMBL1136094, “Novel, potent and selective cyclin D1/CDK4 inhibitors: indolo[6,7-a]pyrrolo[3,4-c]carbazoles” (Bioorg Med Chem Lett, 2003).
pIC50: −log10 of the molar value. Values after ≈ are worked out from the molar mass of the structure shown.

What was measured:
[1] = Aqueous solubility (in situ) in D5W after 1 week was determined; assay type: physicochemical; conditions: D5W
[2] = Inhibition of AMP-activated Protein Kinase at 100 nM; parameters: scale not given: the % may be the effect or the level left
In short: (§1)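 Panel profiling of isolated kinases with inhibitor at 100 nM and 500 nM. […] Remaining kinase activity is expressed as % of control and is the mean of duplicate assays.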

[3] = biological target: Tyrosine-protein kinase Blk (Homo sapiens) (UniProt P51451); assay: Inhibition of B lymphoid tyrosine kinase at 100 nM; parameters: scale not given: the % may be the effect or the level left; in short: as §1
[4] = biological target: Calcium/calmodulin-dependent protein kinase type IV (Homo sapiens) (UniProt Q16566); assay: Inhibition of Calcium/calmodulin-dependent protein kinase type IV at 100 nM; parameters: scale not given: the % may be the effect or the level left; in short: as §1
[5] = biological target: Casein kinase II (Homo sapiens) (UniProt P67870+P68400+P19784); assay: Inhibition of CK2 kinase at 500 nM; assay type: protein-complex assay; parameters: scale not given: the % may be the effect or the level left; in short: as §1
[6] = biological target: Cyclin-dependent kinase 5/CDK5 activator 1 (Homo sapiens) (UniProt Q00535+Q15078); assay: Inhibition of Cyclin-dependent kinase 5-p35nck5a at 100 nM; assay type: protein-complex assay; parameters: scale not given: the % may be the effect or the level left; in short: as §1
[7] = biological target: Cyclin-dependent kinase 2/cyclin A (Homo sapiens) (UniProt P24941+P20248+P78396); assay: Inhibition of Cyclin A-cyclin-dependent kinase 2 at 100 nM; assay type: protein-complex assay; parameters: scale not given: the % may be the effect or the level left; in short: as §1
[8] = biological target: T1, CDK3/cyclin E (Homo sapiens) (UniProt P24864+O96020+Q00526); assay: Inhibition of Cyclin E-cyclin-dependent kinase 3 at 100 nM; assay type: protein-complex assay; parameters: scale not given: the % may be the effect or the level left; in short: as §1
[9] = biological target: T1, CDK3/cyclin E (Homo sapiens); assay: Inhibition of Cyclin E-cyclin-dependent kinase 3 at 500 nM; assay type: protein-complex assay; parameters: scale not given: the % may be the effect or the level left; in short: as §1
[10] = biological target: Cyclin-dependent kinase 4/cyclin D1 (Homo sapiens, UniProt P11802); assay: Inhibitory activity against Cyclin D1-cyclin-dependent kinase 4 in enzymatic assay by measuring phosphorylation of RbING; assay type: protein-complex assay
[11] = test system: HCT-116; assay: In vitro antiproliferative activity against human carcinoma cell line HCT116 (colon); assay type: functional, cell-based
[12] = biological target: Cyclin-dependent kinase 4 (Homo sapiens) (UniProt P11802); assay: Inhibition of Rb phosphorylation at the CDK4 specific Ser780 residue (1 fold increase over control) after 24 hr incubation in HCT116 cells; assay type: functional, cell-based; conditions: HCT-116, concentration not given here
[13] = biological target: Cyclin-dependent kinase 4 (Homo sapiens) (UniProt P11802); assay: Inhibition of Rb phosphorylation at the CDK4 specific Ser780 residue (3 fold increase over control) after 24 hr incubation in HCT116 cells; assay type: functional, cell-based; conditions: HCT-116, concentration not given here
[14] = test system: NCI-H460; assay: In vitro antiproliferative activity against human carcinoma cell line H460 (lung); assay type: functional, cell-based
[15] = biological target: Mitogen-activated protein kinase kinase kinase 20 (Homo sapiens, UniProt Q9NYL2); assay: Inhibition of MLK-7 kinase
[16] = biological target: Dual specificity mitogen-activated protein kinase kinase 7 (Homo sapiens) (UniProt O14733); assay: Inhibition of MKK7-beta kinase at 500 nM; parameters: scale not given: the % may be the effect or the level left; in short: as §1
[17] = biological target: Mitogen-activated protein kinase 1 (Homo sapiens) (UniProt P28482); assay: Inhibition of Mitogen-activated protein kinase 2 at 100 nM; parameters: scale not given: the % may be the effect or the level left; in short: as §1
[18] = biological target: Mitogen-activated protein kinase 1 (Homo sapiens) (UniProt P28482); assay: Inhibition of Mitogen-activated protein kinase 2 at 500 nM; parameters: scale not given: the % may be the effect or the level left; in short: as §1
[19] = biological target: Dual specificity mitogen-activated protein kinase kinase 4 (Homo sapiens) (UniProt P45985); assay: Inhibition of mitogen-activated protein kinase kinase 4 at 100 nM; parameters: scale not given: the % may be the effect or the level left
In short: (§2)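 Panel of 39 kinases, each tested at 100 and 500 nM inhibitor. […] Activity is expressed as % of control and is the mean of duplicate assays.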

[20] = biological target: Dual specificity mitogen-activated protein kinase kinase 4 (Homo sapiens) (UniProt P45985); assay: Inhibition of mitogen-activated protein kinase kinase 4 at 500 nM; parameters: scale not given: the % may be the effect or the level left; in short: as §2
[21] = biological target: 3-phosphoinositide-dependent protein kinase 1 (Homo sapiens) (UniProt O15530); assay: Inhibition of PDK1 kinase at 100 nM; parameters: scale not given: the % may be the effect or the level left; in short: as §1
[22] = biological target: 3-phosphoinositide-dependent protein kinase 1 (Homo sapiens) (UniProt O15530); assay: Inhibition of PDK1 kinase at 500 nM; parameters: scale not given: the % may be the effect or the level left; in short: as §1
[23] = biological target: RAF proto-oncogene serine/threonine-protein kinase (Homo sapiens) (UniProt P04049); assay: Inhibition of RAF proto-oncogene serine/threonine-protein kinase at 100 nM; parameters: scale not given: the % may be the effect or the level left; in short: as §2
[24] = biological target: RAC-alpha serine/threonine-protein kinase (Homo sapiens, UniProt P31749); assay: Inhibition of Protein kinase B, Akt-1
[25] = biological target: Protein kinase C alpha type (Homo sapiens) (UniProt P17252); assay: Inhibition of Protein kinase C alpha at 100 nM; parameters: scale not given: the % may be the effect or the level left; in short: as §1
[26] = biological target: Rho-associated protein kinase 2 (Homo sapiens) (UniProt O75116); assay: Inhibition of Protein kinase ROCK2 at 100 nM; parameters: scale not given: the % may be the effect or the level left; in short: as §2
[27] = biological target: Protein kinase C theta type (Homo sapiens) (UniProt Q04759); assay: Inhibition of Protein kinase C theta at 500 nM; parameters: scale not given: the % may be the effect or the level left; in short: as §2
[28] = biological target: cAMP-dependent protein kinase (PKA) (Homo sapiens, UniProt P22694+P17612+P22612); assay: Inhibitory activity against Protein kinase A (Histone); assay type: protein assay
[29] = biological target: Serine/threonine-protein kinase Chk1 (Homo sapiens) (UniProt O14757); assay: Inhibition of Serine/threonine-protein kinase Chk1 at 500 nM; parameters: scale not given: the % may be the effect or the level left; in short: as §2
[30] = biological target: Serine/threonine-protein kinase Chk2 (Homo sapiens) (UniProt O96017); assay: Inhibition of Serine/threonine-protein kinase Chk2 at 100 nM; parameters: scale not given: the % may be the effect or the level left; in short: as §2
[31] = biological target: Serine/threonine-protein kinase Chk2 (Homo sapiens) (UniProt O96017); assay: Inhibition of Serine/threonine-protein kinase Chk2 at 500 nM; parameters: scale not given: the % may be the effect or the level left; in short: as §2
[32] = biological target: T2, Ribosomal protein S6 kinase (P70S6K) (Homo sapiens) (UniProt Q9UBS0+P23443); assay: Inhibition of Ribosomal protein S6 kinase (p70S6K) at 100 nM; assay type: protein-complex assay; parameters: scale not given: the % may be the effect or the level left; in short: as §2
[33] = biological target: T2, Ribosomal protein S6 kinase (P70S6K) (Homo sapiens); assay: Inhibition of Ribosomal protein S6 kinase (p70S6K) at 500 nM; assay type: protein-complex assay; parameters: scale not given: the % may be the effect or the level left; in short: as §2
[34] = biological target: Tyrosine-protein kinase CSK (Homo sapiens) (UniProt P41240); assay: Inhibition of Tyrosine-protein kinase CSK at 100 nM; parameters: scale not given: the % may be the effect or the level left; in short: as §2
[35] = biological target: Tyrosine-protein kinase CSK (Homo sapiens) (UniProt P41240); assay: Inhibition of Tyrosine-protein kinase CSK at 500 nM; parameters: scale not given: the % may be the effect or the level left; in short: as §2
[36] = biological target: Tyrosine-protein kinase SYK (Homo sapiens) (UniProt P43405); assay: Inhibition of Syk protein tyrosine kinase at 500 nM; parameters: scale not given: the % may be the effect or the level left; in short: as §2
[37] = biological target: Proto-oncogene tyrosine-protein kinase Src (Homo sapiens) (UniProt P12931); assay: Inhibition of c-Src protein tyrosine kinase at 100 nM; parameters: scale not given: the % may be the effect or the level left; in short: as §2
[38] = biological target: Mitogen-activated protein kinase 8 (Homo sapiens) (UniProt P45983); assay: Inhibition of c-Jun N-terminal kinase 1-alpha 1 at 100 nM; parameters: scale not given: the % may be the effect or the level left; in short: as §2
[39] = biological target: Mitogen-activated protein kinase 8 (Homo sapiens) (UniProt P45983); assay: Inhibition of c-Jun N-terminal kinase 1-alpha 1 at 500 nM; parameters: scale not given: the % may be the effect or the level left; in short: as §2
[40] = biological target: Tyrosine-protein kinase ZAP-70 (Homo sapiens) (UniProt P43403); assay: Inhibition of Zeta-chain (TCR) associated protein kinase 70 kDa (ZAP70) at 500 nM; parameters: scale not given: the % may be the effect or the level left; in short: as §2
[41] = biological target: Tyrosine-protein kinase Lck (Homo sapiens) (UniProt P06239); assay: Inhibition of p56 Lck tyrosine kinase at 500 nM; parameters: scale not given: the % may be the effect or the level left; in short: as §2
[42] = biological target: MAP kinase-activated protein kinase 2 (Homo sapiens) (UniProt P49137); assay: Inhibition of mitogen-activated protein kinase-activated protein kinase 2 at 500 nM; parameters: scale not given: the % may be the effect or the level left; in short: as §2
[43] = Percent control against SKG at compound concentration of 500 nM; in short: as §2
[44] = biological target: Tyrosine-protein kinase Lyn (Homo sapiens) (UniProt P07948); assay: Inhibition of Protein tyrosine kinase Lyn at 100 nM; parameters: scale not given: the % may be the effect or the level left

Chain of 3-phosphoinositide-dependent protein kinase 1 (Homo sapiens) (O15530 whole entry): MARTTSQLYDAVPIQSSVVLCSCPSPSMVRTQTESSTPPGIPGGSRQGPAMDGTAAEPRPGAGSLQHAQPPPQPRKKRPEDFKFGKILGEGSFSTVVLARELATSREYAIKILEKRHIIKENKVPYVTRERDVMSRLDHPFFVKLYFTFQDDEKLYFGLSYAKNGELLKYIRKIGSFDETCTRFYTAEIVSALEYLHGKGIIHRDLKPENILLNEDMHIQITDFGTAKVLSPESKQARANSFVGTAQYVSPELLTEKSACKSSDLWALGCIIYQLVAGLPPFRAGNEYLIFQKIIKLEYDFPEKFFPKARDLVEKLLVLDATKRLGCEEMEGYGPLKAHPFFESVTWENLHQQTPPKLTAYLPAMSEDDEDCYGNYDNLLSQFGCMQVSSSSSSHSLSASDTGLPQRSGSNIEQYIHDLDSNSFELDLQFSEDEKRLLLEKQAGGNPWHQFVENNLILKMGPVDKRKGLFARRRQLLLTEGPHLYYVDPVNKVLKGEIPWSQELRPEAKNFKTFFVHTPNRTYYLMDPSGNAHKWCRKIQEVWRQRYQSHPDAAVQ
T1 sequence (O96020 whole entry, looked up): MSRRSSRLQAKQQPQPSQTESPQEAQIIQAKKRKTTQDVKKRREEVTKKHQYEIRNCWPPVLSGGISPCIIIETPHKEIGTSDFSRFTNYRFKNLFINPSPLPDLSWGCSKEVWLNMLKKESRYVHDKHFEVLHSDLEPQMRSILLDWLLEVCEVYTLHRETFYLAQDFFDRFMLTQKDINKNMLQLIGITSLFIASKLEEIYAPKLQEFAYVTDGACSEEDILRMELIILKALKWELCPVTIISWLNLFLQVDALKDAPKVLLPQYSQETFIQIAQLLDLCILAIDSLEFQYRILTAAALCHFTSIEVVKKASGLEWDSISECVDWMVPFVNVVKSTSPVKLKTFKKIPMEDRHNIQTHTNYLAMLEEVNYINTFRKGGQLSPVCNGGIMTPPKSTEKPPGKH
T1 sequence (P24864 whole entry, looked up): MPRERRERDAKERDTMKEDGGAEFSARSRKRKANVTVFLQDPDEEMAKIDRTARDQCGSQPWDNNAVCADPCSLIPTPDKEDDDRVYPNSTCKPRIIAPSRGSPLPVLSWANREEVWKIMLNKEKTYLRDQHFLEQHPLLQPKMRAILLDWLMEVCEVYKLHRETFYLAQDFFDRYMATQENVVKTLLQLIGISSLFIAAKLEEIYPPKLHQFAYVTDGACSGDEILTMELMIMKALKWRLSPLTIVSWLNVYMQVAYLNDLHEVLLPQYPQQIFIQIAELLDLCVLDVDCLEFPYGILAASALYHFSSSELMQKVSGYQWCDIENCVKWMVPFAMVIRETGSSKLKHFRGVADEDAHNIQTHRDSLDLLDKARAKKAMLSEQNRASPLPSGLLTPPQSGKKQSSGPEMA
T1 sequence (Q00526 whole entry, looked up): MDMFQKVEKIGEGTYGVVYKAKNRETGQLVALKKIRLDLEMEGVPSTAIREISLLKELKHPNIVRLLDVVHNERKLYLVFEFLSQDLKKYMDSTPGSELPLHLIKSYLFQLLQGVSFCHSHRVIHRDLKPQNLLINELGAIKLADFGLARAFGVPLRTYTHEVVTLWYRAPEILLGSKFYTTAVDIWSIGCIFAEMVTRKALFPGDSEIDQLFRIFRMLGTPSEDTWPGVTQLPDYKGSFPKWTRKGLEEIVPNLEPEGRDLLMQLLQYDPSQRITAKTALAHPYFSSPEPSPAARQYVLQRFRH
Chain of Cyclin-dependent kinase 4 (Homo sapiens) (P11802 whole entry): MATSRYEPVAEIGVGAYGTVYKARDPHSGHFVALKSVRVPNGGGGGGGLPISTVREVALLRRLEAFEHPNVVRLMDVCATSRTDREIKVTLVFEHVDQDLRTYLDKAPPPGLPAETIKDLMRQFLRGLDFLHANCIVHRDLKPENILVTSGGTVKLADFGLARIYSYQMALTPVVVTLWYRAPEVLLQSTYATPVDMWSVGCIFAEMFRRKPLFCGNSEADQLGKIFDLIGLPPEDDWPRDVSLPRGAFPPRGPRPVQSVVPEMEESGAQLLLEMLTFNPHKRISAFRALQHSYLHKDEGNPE
Chain of Serine/threonine-protein kinase Chk2 (Homo sapiens) (O96017 whole entry): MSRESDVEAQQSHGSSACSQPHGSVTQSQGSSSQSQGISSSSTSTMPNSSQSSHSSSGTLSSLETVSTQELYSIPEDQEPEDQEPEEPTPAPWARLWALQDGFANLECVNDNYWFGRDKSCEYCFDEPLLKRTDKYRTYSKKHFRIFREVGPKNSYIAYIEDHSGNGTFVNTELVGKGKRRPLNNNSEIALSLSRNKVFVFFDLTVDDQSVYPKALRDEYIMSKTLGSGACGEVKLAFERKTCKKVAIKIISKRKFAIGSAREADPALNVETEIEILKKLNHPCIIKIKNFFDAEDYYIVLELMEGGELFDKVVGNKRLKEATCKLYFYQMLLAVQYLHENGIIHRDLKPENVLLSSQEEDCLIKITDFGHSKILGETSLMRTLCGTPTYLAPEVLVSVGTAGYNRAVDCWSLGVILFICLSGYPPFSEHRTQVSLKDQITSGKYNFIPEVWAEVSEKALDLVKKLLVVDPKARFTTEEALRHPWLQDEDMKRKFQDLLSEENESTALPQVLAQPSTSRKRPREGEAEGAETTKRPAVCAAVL
Chain of Mitogen-activated protein kinase 8 (Homo sapiens) (P45983 whole entry): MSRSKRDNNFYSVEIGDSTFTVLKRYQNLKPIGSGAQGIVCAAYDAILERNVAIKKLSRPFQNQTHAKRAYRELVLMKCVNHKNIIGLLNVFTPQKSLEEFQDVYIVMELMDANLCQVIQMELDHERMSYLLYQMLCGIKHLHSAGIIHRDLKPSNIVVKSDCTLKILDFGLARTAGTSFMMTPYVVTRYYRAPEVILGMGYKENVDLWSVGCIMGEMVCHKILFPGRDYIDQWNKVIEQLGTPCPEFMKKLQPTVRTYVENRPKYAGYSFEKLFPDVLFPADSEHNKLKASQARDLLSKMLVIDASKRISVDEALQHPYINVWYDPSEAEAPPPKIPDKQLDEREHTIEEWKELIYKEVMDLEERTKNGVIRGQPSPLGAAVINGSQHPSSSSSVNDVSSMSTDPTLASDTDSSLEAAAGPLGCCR
Chain of Mitogen-activated protein kinase 1 (Homo sapiens) (P28482 whole entry): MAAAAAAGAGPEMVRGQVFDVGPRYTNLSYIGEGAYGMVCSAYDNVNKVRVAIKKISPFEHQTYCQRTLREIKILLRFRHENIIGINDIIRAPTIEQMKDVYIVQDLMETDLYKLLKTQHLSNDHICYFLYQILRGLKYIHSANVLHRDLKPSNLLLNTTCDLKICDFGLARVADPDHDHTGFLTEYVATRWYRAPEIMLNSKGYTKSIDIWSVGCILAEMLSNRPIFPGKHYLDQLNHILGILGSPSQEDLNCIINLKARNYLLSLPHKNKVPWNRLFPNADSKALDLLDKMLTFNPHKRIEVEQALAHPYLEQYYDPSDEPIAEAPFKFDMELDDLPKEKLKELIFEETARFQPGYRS
Chain of Tyrosine-protein kinase CSK (Homo sapiens) (P41240 2-450 limits assumed): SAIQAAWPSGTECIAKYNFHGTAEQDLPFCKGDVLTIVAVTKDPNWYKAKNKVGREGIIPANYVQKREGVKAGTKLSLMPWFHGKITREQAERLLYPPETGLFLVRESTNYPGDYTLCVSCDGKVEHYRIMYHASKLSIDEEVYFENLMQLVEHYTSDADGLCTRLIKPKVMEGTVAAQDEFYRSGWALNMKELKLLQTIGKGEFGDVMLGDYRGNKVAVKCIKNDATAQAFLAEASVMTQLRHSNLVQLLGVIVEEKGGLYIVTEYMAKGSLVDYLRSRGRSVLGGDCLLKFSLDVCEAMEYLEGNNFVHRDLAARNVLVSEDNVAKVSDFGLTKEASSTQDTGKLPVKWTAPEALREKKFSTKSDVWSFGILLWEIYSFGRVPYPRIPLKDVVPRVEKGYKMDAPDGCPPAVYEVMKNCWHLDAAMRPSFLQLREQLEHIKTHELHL
Chain of Dual specificity mitogen-activated protein kinase kinase 4 (Homo sapiens) (P45985 whole entry): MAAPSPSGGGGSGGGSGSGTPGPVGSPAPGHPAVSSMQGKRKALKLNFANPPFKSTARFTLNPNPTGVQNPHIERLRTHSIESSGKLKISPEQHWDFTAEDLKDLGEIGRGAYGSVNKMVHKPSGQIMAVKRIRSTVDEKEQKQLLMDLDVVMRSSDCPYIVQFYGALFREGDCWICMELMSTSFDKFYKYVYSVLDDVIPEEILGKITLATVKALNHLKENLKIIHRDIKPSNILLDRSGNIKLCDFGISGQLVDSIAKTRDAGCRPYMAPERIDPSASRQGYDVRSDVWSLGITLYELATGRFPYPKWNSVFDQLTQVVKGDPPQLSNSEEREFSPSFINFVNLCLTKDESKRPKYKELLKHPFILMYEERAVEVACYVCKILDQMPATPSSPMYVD
Chain of Cyclin-dependent kinase 5/CDK5 activator 1 (Homo sapiens) (Q00535 whole entry): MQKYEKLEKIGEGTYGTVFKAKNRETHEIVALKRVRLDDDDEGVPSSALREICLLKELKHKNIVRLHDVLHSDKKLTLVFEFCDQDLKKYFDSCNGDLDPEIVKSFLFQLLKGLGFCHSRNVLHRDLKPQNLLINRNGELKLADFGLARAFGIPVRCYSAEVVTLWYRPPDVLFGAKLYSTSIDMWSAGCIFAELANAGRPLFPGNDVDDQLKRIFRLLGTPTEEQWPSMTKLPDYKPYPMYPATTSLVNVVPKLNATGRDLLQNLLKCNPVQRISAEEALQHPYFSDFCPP
Chain of Cyclin-dependent kinase 5/CDK5 activator 1 (Homo sapiens) (Q15078 99-307 partner limits assumed): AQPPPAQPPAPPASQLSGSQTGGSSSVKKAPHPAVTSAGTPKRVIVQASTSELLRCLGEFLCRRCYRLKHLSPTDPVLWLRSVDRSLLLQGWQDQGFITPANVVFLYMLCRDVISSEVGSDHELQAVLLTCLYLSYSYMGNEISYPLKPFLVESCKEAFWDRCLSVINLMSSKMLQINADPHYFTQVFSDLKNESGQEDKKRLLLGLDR

solubility at 168 h [1]: 8900 µg/mL (≈ 18 mM)
Control [2]: 98%
Control [3]: 74%
Control [4]: 108%
Control [5]: 94%
Control [6]: 94%
Control [7]: 83%
Control [8]: 89%
Control [9]: 63%
pIC50 [10]: 7.31
pIC50 [11]: 5.98
inhibition [12]: 45%
inhibition [13]: 83%
pIC50 [14]: 5.78
pIC50 [15]: 5.00
Control [16]: 70%
Control [17]: 103%
Control [18]: 90%
Control [19]: 91%
Control [20]: 84%
Control [21]: 104%
Control [22]: 65%
Control [23]: 112%
pIC50 [24]: 5.26
Control [25]: 100%
Control [26]: 90%
Control [27]: 58%
IC50 [28]: 2.93 µM
Control [29]: 70%
Control [30]: 84%
Control [31]: 53%
Control [32]: 93%
Control [33]: 85%
Control [34]: 104%
Control [35]: 116%
Control [36]: 68%
Control [37]: 100%
Control [38]: 99%
Control [39]: 88%
Control [40]: 107%
Control [41]: 60%
Control [42]: 104%
Control [43]: 84%
Control [44]: 78%
SMILES: Cn1ccc2ccc3c4[nH]c5c(CCCN[C@H]6CC[C@H](O)CC6)cccc5c4c4c(c3c21)C(=O)NC4=O
